Data as given in ChEMBL document CHEMBL4622927, “6,6'-Aryl trehalose analogs as potential Mincle ligands” (Bioorg Med Chem, 2020).
Values belong to the compound of their own block, whether it stands above or below them. Calls of active or inactive are those of the source. The rule behind the calls is not given here.

How the values were obtained:
PBMC = assay: Induction of IL-6 production in human PBMC measured after 18 to 24 hrs at 0.01 to 100 uM by ELISA; assay type: functional, cell-based
Summary of the method: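 Freshly Ficoll-isolated PBMCs from healthy adult donors, in RPMI with 5% autologous plasma and counted as viable cells by trypan blue, added to wells with compounds serially diluted in ethanol and dried on. Incubation 18–24 h at 37 °C/5% CO2. Supernatant IL-6 measured by ELISA, read at 450 nm; n=3 independent donors, mean ± SEM.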

[1] = molecular target: T1, C-type lectin domain family 4 member E (Homo sapiens) (UniProt Q9ULY5); assay: Agonist activity at human Mincle receptor expressed in HEK cells cotransfected with NF-kappaB SEAP reporter gene assessed as increase in production of SEAP measured after 18 to 24 hrs by SEAP reporter gene-based spectrophotometric method; assay type: cell-based
T1 sequence (whole entry): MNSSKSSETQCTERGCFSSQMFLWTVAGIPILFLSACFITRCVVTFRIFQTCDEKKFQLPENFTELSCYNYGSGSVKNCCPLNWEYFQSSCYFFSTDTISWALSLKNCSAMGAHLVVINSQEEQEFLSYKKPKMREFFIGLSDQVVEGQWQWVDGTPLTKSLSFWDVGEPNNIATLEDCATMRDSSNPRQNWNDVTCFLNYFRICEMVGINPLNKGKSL
Summary of the method: (§1)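 Compounds serially diluted in EtOH; 10x final concentration coated on well bottoms and solvent evaporated >1 h. HEK-Blue hMincle cells with NF-κB-driven SEAP reporter, grown in DMEM/10% FBS with blasticidin, puromycin and CLR selection, added at 3 × 10^5 cells/well. 18–24 h at 37 °C. HEK-Blue Detection, OD 620–655 nm, fold change over vehicle; n=3. HEK null cells as counter-screen.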

[2] = molecular target: T1, C-type lectin domain family 4 member E (Homo sapiens); assay: Agonist activity at human Mincle receptor expressed in HEK cells cotransfected with NF-kappaB SEAP reporter gene assessed as increase in production of SEAP at 20 uM measured after 18 to 24 hrs by SEAP reporter gene-based spectrophotometric method; assay type: cell-based; summary of the method: as §1

SMILES: Cc1ccc(C(=O)OC[C@H]2O[C@H](O[C@H]3O[C@H](COC(=O)c4ccc(C)cc4C(F)(F)F)[C@@H](O)[C@H](O)[C@H]3O)[C@H](O)[C@@H](O)[C@@H]2O)c(C(F)(F)F)c1
- Activity (PBMC): inactive

SMILES: O=C(OC[C@H]1O[C@H](O[C@H]2O[C@H](COC(=O)c3cc(C(F)(F)F)ccc3O)[C@@H](O)[C@H](O)[C@H]2O)[C@H](O)[C@@H](O)[C@@H]1O)c1cc(C(F)(F)F)ccc1O
- Activity (PBMC): inactive

SMILES: COc1ccc(C(=O)OC[C@H]2O[C@H](O[C@H]3O[C@H](COC(=O)c4ccc(OC)cc4C(F)(F)F)[C@@H](O)[C@H](O)[C@H]3O)[C@H](O)[C@@H](O)[C@@H]2O)c(C(F)(F)F)c1
- Activity (PBMC): inactive

SMILES: O=C(OC[C@H]1O[C@H](O[C@H]2O[C@H](COC(=O)c3cccc(C(F)(F)F)c3O)[C@@H](O)[C@H](O)[C@H]2O)[C@H](O)[C@@H](O)[C@@H]1O)c1cccc(C(F)(F)F)c1O
- Activity (PBMC): inactive

SMILES: O=C(OC[C@H]1O[C@H](O[C@H]2O[C@H](COC(=O)c3cc([N+](=O)[O-])cc([N+](=O)[O-])c3)[C@@H](O)[C@H](O)[C@H]2O)[C@H](O)[C@@H](O)[C@@H]1O)c1cc([N+](=O)[O-])cc([N+](=O)[O-])c1
- Activity (PBMC): Active

Continued, in another order:

- Activity [1]: Dose-dependent effect
SMILES: COc1ccc(C(F)(F)F)cc1C(=O)OC[C@H]1O[C@H](O[C@H]2O[C@H](COC(=O)c3cc(C(F)(F)F)ccc3OC)[C@@H](O)[C@H](O)[C@H]2O)[C@H](O)[C@@H](O)[C@@H]1O
- Activity (PBMC): inactive

- Activity [1]: Dose-dependent effect
SMILES: O=C(OC[C@H]1O[C@H](O[C@H]2O[C@H](COC(=O)c3c(C(F)(F)F)cccc3C(F)(F)F)[C@@H](O)[C@H](O)[C@H]2O)[C@H](O)[C@@H](O)[C@@H]1O)c1c(C(F)(F)F)cccc1C(F)(F)F
- Activity (PBMC): Active

- Activity [2]: Active
SMILES: O=C(Cc1ccccc1C(F)(F)F)OC[C@H]1O[C@H](O[C@H]2O[C@H](COC(=O)Cc3ccccc3C(F)(F)F)[C@@H](O)[C@H](O)[C@H]2O)[C@H](O)[C@@H](O)[C@@H]1O
- Activity (PBMC): inactive

- Activity [1]: Dose-dependent effect
SMILES: CCCCCCCCCCCCCCCCCCCCCC(=O)OC[C@H]1O[C@H](O[C@H]2O[C@H](COC(=O)CCCCCCCCCCCCCCCCCCCCC)[C@@H](O)[C@H](O)[C@H]2O)[C@H](O)[C@@H](O)[C@@H]1O

- Activity [1]: Dose-dependent effect
SMILES: O=C(OC[C@H]1O[C@H](O[C@H]2O[C@H](COC(=O)c3ccccc3C(F)(F)F)[C@@H](O)[C@H](O)[C@H]2O)[C@H](O)[C@@H](O)[C@@H]1O)c1ccccc1C(F)(F)F
- Activity (PBMC): Active
